These results are taken from ChEMBL document CHEMBL4229483, “Synthesis and evaluation of an orally available "Y"-shaped biaryl peroxisome proliferator-activated receptor δ agonist” (Bioorg Med Chem, 2018).

In general, EC50 refers to the concentration at which the effect is half-maximal. As a reminder, the inhibition is the share of the control response that was lost under treatment. As usually defined, the IC50 is the concentration that inhibits the measured activity by half. As usually defined, the AUC is the area under the concentration-time curve, a measure of exposure. By clearance is commonly meant the volume of plasma or blood freed of the substance per unit of time. Usually half-life stands for how long it takes for the measured level to halve. In general, Cmax refers to the highest concentration seen after dosing. As a reminder, the Tmax is the time at which the peak concentration occurs. For orientation: bioavailability means the share of a dose that reaches the circulation, judged against a reference dose that is usually intravenous.

A value given as a limit tells only on which side of the number the result lay.

Data set [1] has as its target T1, Peroxisome proliferator-activated receptor alpha (Homo sapiens, UniProt Q07869).
T1 sequence (Q07869 whole entry): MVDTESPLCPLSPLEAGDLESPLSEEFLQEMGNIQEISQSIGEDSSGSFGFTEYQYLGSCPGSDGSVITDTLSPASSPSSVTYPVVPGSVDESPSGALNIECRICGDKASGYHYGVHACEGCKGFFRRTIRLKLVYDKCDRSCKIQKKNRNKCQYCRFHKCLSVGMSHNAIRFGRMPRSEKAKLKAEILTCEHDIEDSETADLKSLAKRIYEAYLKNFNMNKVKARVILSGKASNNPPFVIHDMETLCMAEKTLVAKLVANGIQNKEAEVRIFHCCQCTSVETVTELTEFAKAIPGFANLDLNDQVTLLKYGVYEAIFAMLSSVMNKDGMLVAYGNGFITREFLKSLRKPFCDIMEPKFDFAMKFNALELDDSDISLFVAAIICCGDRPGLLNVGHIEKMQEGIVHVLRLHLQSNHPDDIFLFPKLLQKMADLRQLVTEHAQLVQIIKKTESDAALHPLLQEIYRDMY
Briefly: Transactivation of human PPARalpha expressed in monkey CV-1 cells coexpressing TK-PPRE-Luc after 24 hrs by luciferase reporter gene assay. In kind it is cell-based. (Reporter assays use an easily measured gene product as a stand-in for the process of interest.)

Data set [2] addresses T2, Peroxisome proliferator-activated receptor gamma (Homo sapiens, UniProt P37231).
T2 sequence (P37231 whole entry): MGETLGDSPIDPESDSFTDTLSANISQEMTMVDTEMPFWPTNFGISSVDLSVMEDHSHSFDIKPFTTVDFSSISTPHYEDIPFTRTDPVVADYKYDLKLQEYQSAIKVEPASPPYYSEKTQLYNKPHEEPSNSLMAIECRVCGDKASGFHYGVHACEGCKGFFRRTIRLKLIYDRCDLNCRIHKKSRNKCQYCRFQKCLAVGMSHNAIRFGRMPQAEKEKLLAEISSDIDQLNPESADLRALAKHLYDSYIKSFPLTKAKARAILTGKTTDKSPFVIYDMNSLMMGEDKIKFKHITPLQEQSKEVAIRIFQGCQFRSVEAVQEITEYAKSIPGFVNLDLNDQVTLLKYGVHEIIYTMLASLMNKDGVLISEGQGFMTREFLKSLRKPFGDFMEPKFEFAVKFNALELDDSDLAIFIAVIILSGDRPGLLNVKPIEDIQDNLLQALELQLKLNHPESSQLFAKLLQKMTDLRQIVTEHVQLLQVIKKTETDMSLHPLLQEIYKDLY
Briefly: Transactivation of human PPARgamma expressed in monkey CV-1 cells coexpressing TK-PPRE-Luc after 24 hrs by luciferase reporter gene assay. In kind it is cell-based.

The target in a further data set is T3, CYP1A2 (Homo sapiens, UniProt P05177).
T3 sequence (P05177 whole entry): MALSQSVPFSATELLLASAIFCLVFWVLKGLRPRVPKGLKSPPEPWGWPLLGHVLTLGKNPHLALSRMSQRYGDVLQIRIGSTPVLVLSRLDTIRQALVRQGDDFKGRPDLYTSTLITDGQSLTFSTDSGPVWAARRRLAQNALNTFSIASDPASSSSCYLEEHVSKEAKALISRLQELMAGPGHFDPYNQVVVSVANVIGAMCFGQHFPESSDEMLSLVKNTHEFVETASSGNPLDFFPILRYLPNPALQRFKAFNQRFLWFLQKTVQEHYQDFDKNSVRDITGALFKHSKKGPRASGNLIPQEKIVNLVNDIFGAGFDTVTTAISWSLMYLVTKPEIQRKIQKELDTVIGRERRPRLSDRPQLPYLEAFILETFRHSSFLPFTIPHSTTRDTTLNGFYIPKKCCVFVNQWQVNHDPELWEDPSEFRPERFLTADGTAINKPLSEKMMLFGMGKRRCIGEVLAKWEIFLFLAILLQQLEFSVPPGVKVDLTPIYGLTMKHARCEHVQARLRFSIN
Nature of the data set: Inhibition of phenacetin O-deethylase activity of CYP1A2 in human liver microsomes at 10 uM preincubated for 5 mins followed by NADPH addition measured after 15 mins by LC-MS/MS analysis. In kind it is ADME. The following applies: probe phenacetin (O-deethylation). A digest of the protocol:
(§1)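 Compound incubated with liver microsomes and isotype-specific CYP substrates for 15 min. Activity expressed as percent inhibition relative to incubation without compound. Values are means of duplicates.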
On the technique in general: Microsomes from liver hold many membrane-bound enzymes, among them those of drug oxidation.

For a further data set, the target named is CYP2C9 (Homo sapiens, UniProt P11712). Nature of the data set: Inhibition of tolbutamide 4-hydroxylase activity of CYP2C9 in human liver microsomes at 10 uM preincubated for 5 mins followed by NADPH addition measured after 15 mins by LC-MS/MS analysis. In kind it is ADME. The conditions noted are these: probe tolbutamide (4-hydroxylation). A digest of the protocol:
as §1

The target in a further data set is CYP2C19 (Homo sapiens, UniProt P33261). Briefly: Inhibition of S-mephenytoin 4-hydroxylase activity of CYP2C19 in human liver microsomes at 10 uM preincubated for 5 mins followed by NADPH addition measured after 15 mins by LC-MS/MS analysis. In kind it is ADME. The following applies: probe S-mephenytoin (4-hydroxylation). A digest of the protocol: as §1
Chain of CYP2C19 (P33261 whole entry): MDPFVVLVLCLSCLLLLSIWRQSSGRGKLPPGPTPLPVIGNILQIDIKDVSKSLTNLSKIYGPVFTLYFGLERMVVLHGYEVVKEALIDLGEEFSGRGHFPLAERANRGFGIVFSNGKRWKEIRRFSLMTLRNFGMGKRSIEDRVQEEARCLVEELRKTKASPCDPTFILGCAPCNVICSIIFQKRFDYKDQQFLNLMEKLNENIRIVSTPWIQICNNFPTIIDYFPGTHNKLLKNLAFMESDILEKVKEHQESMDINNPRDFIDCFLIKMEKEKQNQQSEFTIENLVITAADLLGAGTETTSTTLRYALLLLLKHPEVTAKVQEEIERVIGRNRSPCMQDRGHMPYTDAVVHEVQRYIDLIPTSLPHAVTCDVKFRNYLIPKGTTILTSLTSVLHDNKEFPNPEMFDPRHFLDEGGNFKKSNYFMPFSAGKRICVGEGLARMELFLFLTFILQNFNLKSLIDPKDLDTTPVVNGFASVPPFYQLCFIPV
The target of a further data set is CYP2D6 (Homo sapiens, UniProt P10635). Briefly: Inhibition of dextromethorphan O-demethylase activity of CYP2D6 in human liver microsomes at 10 uM preincubated for 5 mins followed by NADPH addition measured after 15 mins by LC-MS/MS analysis. In kind it is ADME. The following applies: probe dextromethorphan (O-demethylation). Put shortly: as §1
Chain of CYP2D6 (P10635 whole entry): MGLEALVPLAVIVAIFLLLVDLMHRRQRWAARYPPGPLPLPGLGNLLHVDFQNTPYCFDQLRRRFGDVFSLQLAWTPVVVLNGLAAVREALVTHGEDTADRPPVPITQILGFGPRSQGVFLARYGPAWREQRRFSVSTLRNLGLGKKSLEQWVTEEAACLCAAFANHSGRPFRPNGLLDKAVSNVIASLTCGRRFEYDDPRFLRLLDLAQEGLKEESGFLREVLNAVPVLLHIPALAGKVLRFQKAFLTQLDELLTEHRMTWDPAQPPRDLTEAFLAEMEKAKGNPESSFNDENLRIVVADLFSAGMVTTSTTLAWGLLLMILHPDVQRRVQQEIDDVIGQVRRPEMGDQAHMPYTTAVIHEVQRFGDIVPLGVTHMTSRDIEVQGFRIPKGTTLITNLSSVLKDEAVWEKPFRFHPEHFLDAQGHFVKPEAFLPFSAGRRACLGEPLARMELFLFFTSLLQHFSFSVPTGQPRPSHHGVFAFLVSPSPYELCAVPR
The next data set concerns the target CYP3A4 (Homo sapiens, UniProt P08684). Nature of the data set: Inhibition of midazolam 1'-hydroxylase activity of CYP3A4 in human liver microsomes at 10 uM preincubated for 5 mins followed by NADPH addition measured after 15 mins by LC-MS/MS analysis. In kind it is ADME. The following applies: probe midazolam (1'-hydroxylation). A digest of the protocol:
as §1

Data set [3] in a line: Metabolic stability in human liver microsomes assessed as parent compound remaining at 1 uM after 30 mins in presence of NADPH by LC-MS/MS analysis. In kind it is ADME, microsome. The following applies: read-out: Stability. Put shortly:
(§2)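 Compound incubated with liver microsomes for 30 min. Percentage of parent remaining quantified by LC-MS/MS. Means of duplicate determinations.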

Data set [4] is described as follows: Metabolic stability in dog liver microsomes assessed as parent compound remaining at 1 uM after 30 mins in presence of NADPH by LC-MS/MS analysis. In kind it is ADME, Canis lupus familiaris, microsome. The following applies: read-out: Stability. Put shortly: as §2
The nature of data set [5]: Metabolic stability in rat liver microsomes assessed as parent compound remaining at 1 uM after 30 mins in presence of NADPH by LC-MS/MS analysis. The conditions noted are these: read-out: Stability. In kind it is ADME, microsome. Put shortly: as §2
Data set [6] in a line: Metabolic stability in mouse liver microsomes assessed as parent compound remaining at 1 uM after 30 mins in presence of NADPH by LC-MS/MS analysis. The conditions noted are these: read-out: Stability. In kind it is ADME, microsome. Put shortly: as §2
Data set [7] is described as follows: Permeability of the compound at 10 uM at pH 7.4 after 5 hrs by PAMPA. In kind it is ADME. The following applies: read-out: permeability. Put shortly: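 PAMPA. Effective permeability calculated after 5 h. Values are the mean of four determinations.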
In general terms: In PAMPA a lipid-coated filter parts donor from acceptor wells.

Data set [8] concerns the target Voltage-gated inwardly rectifying potassium channel KCNH2 (Homo sapiens, UniProt Q12809). Nature of the data set: Inhibition of human ERG after 4 hrs by fluorescence polarization assay. Put shortly: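 hERG channel binding measured by a fluorescence polarization (Predictor) assay. IC50 obtained by four-parameter non-linear regression.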
The nature of data set [9]: Total AUC in Sprague-Dawley rat at 1 mg/kg, iv by LC-MS/MS analysis. In kind it is ADME, organism-based. Also noted: dose 1 mg/kg, route intravenous, time AUCmax. The conditions noted are these: in vivo. Put shortly: (§3)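 Rats (n = 4) given 1 mg/kg iv. Vehicle: ethanol 10%, DMSO 10%, Cremophor EL 10%, water 50%, PEG400 30%. Parameters calculated from composite mean plasma concentration–time data, reported as mean ± SD.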

Data set [10] is described as follows: Clearance in Sprague-Dawley rat at 1 mg/kg, iv by LC-MS/MS analysis. In kind it is ADME, organism-based. The following applies: in vivo. Put shortly: as §3
Data set [11] in a line: Volume of distribution at steady state in Sprague-Dawley rat at 1 mg/kg, iv by LC-MS/MS analysis. In kind it is ADME, organism-based. The following applies: in vivo, read-out: Vdss. A digest of the protocol: as §3
A short description of data set [12]: Half life in Sprague-Dawley rat at 1 mg/kg, iv by LC-MS/MS analysis. In kind it is ADME, organism-based. The following applies: in vivo. A digest of the protocol: as §3
Data set [13] can be described thus: Cmax in Sprague-Dawley rat at 10 mg/kg, po by LC-MS/MS analysis. In kind it is ADME, organism-based. Also noted: dose 10 mg/kg, route oral. The conditions noted are these: in vivo. Put shortly: (§4)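 Formulation: ethanol 10%, DMSO 10%, Cremophor EL 10%, […], PEG400 30%. PK parameters taken from composite mean plasma concentration–time profiles, given as mean ± SD.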

The nature of data set [14]: Tmax in Sprague-Dawley rat at 10 mg/kg, po by LC-MS/MS analysis. In kind it is ADME, organism-based. The following applies: in vivo. Put shortly:
as §4

The nature of data set [15]: Total AUC in Sprague-Dawley rat at 10 mg/kg, po by LC-MS/MS analysis. In kind it is ADME, organism-based. Also noted: dose 10 mg/kg, route oral, time AUCmax. The following applies: in vivo. A digest of the protocol: as §4
Data set [16] can be described thus: Oral bioavailability in Sprague-Dawley rat at 10 mg/kg by LC-MS/MS analysis. In kind it is ADME, organism-based. The conditions noted are these: in vivo. Put shortly:
as §4

Chain of Voltage-gated inwardly rectifying potassium channel KCNH2 (Q12809 whole entry): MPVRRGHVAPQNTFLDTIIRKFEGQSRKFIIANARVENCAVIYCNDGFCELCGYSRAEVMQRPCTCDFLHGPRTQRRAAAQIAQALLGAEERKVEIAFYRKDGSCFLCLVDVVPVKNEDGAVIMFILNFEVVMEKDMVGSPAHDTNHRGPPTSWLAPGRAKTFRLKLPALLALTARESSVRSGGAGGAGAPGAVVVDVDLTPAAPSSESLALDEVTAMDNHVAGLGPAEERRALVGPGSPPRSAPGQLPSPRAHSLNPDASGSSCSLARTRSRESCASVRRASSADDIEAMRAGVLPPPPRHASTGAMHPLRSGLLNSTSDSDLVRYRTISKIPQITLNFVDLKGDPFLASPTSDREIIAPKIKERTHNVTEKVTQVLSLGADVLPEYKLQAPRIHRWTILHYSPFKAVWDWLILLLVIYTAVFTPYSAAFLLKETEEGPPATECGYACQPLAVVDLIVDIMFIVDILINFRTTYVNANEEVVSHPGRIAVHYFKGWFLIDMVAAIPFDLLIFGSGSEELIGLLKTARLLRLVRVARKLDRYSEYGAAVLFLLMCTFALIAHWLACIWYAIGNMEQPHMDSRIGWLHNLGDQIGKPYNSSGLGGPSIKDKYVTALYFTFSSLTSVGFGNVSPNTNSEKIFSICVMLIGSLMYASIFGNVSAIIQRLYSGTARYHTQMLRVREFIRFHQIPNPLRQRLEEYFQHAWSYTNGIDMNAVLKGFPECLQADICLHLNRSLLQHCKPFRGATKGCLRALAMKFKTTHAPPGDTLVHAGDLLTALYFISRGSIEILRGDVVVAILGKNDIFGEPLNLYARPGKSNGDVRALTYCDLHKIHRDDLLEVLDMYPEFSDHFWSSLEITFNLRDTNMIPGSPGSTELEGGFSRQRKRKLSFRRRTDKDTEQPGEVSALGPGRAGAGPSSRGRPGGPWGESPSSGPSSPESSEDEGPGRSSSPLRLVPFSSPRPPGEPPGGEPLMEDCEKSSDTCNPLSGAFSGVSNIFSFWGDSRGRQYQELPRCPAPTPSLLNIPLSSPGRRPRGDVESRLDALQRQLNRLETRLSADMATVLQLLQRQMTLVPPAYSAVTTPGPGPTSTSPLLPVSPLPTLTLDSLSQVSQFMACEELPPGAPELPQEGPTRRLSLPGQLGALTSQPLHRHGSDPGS
Chain of CYP3A4 (P08684 whole entry): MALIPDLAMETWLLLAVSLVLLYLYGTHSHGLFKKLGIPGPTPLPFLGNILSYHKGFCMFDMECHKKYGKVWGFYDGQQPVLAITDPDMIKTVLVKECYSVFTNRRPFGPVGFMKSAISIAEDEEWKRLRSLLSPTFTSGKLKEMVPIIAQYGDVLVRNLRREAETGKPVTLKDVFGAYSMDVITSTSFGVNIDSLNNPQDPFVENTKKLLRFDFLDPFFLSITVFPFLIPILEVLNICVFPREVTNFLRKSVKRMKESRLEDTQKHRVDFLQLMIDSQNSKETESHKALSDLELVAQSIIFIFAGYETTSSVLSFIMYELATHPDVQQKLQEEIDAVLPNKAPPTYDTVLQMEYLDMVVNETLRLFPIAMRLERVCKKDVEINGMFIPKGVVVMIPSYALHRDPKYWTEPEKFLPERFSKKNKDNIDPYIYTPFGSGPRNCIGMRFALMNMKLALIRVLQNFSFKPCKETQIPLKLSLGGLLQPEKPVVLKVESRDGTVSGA
Chain of CYP2C9 (P11712 whole entry): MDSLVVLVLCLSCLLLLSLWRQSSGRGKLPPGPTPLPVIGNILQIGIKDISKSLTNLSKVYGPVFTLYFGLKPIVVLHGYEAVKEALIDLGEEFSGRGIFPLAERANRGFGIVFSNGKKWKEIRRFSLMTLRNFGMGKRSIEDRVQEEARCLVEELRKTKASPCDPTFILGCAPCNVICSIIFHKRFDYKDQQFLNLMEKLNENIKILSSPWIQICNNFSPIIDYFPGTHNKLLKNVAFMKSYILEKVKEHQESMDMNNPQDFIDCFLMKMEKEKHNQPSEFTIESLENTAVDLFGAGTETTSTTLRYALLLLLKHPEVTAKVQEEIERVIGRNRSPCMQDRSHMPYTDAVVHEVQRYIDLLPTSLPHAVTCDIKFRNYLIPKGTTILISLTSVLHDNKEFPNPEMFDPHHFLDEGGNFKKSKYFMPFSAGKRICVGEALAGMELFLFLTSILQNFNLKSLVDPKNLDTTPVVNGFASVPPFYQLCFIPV

For the molecule `Cc1cc(SC(Cc2ccccc2)c2ccc(-c3ccc(C(F)(F)F)cc3)cc2)ccc1OCC(=O)O` (stereo unspecified), the EC50 in [1] and in data set [2] was above 10 µM in each case. The inhibition at 0.25 h, 10 µM came out at 1.5% against CYP1A2; 35.5% on CYP2C9; 4.3% against CYP2C19; 0% against CYP2D6; 7.3% against CYP3A4. Besides, the remaining at 0.5 h, 1 µM was 99.8% in [3], above 100% in [4], above 100% in [5] and above 100% in data set [6]. Moreover, the Papp at 5 h, 10 µM in data set [7] was determined as 9.54 ×10⁻⁶ cm/s. Also, the IC50 in data set [8] was above 10 µM. For the same molecule, the figures for the AUC in [9] and in [15] were 3830 ng·h/mL and 12500 ng·h/mL, respectively. The molecule further had a clearance in data set [10] of 4 mL/min/kg. Also, in [11], the Vd worked out at 1 L/kg. In [12], the half-life is 3.6 h. In [13], this molecule gave a Cmax of 2320 ng/mL. In addition, the Tmax in data set [14] turned out to be 4.5 h. Further, in [16], the bioavailability amounted to 32.6%.
